# In ChEMBL document CHEMBL5096242, “Structure-Activity Studies of 1H-Imidazo[4,5-c]quinolin-4-amine Derivatives as A3 Adenosine Receptor Positive Allosteric Modulators” (J Med Chem, 2022):
# Columns and labels:
# [1] = biological target: Sigma intracellular receptor 2 (Homo sapiens, UniProt Q5BJF2); assay: Displacement of [3H]-DTG from human sigma2 receptor expressed in human HEK293T cell membrane incubated for 90 mins by radioligand binding assay
# Translocator protein = Translocator protein (Homo sapiens, UniProt P30536); assay: Inhibition of human TPSO receptor expressed in human HEK293T cell membrane incubated for 90 mins by radioligand binding assay
# Sequence of Translocator protein (P30536 whole entry): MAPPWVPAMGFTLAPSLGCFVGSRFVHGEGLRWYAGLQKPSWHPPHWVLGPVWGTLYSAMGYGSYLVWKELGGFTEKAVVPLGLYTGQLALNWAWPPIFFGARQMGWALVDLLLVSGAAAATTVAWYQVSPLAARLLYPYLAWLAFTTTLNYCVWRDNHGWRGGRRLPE
# Adenosine receptor A3 = biological target: T1, Adenosine receptor A3 (Homo sapiens, UniProt P0DMS8)
# T1 sequence (P0DMS8 whole entry): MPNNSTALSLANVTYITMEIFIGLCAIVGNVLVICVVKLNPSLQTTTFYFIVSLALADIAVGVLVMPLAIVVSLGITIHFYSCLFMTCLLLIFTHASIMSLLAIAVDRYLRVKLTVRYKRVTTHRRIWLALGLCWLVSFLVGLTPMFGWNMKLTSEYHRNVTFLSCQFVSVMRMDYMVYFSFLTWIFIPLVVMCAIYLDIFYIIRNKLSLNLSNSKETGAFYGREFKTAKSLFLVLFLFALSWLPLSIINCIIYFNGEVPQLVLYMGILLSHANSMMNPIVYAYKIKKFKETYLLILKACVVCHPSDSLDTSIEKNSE
# D(3) dopamine receptor = D(3) dopamine receptor (Homo sapiens, UniProt P35462); assay: Displacement of [3H]-N-methylspiperone from human D3 receptor expressed in human HEK293T cell membrane incubated for 90 mins by radioligand binding assay
# Sequence of D(3) dopamine receptor (P35462 whole entry): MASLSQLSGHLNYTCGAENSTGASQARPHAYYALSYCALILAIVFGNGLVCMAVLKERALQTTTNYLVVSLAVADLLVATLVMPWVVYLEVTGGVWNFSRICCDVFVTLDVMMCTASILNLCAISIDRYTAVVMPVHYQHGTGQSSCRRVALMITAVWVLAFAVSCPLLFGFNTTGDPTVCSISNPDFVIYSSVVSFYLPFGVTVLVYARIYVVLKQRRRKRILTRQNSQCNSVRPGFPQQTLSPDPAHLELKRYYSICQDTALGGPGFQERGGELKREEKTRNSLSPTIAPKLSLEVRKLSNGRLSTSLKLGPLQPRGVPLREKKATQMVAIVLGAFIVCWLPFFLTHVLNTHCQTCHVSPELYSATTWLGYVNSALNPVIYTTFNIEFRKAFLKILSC
# [2] = biological target: Sigma non-opioid intracellular receptor 1 (Homo sapiens, UniProt Q99720); assay: Displacement of [3H]-LSD from human sigma1 receptor expressed in human HEK293T cell membrane incubated for 90 mins by radioligand binding assay
# Sequence of Sigma non-opioid intracellular receptor 1 (Q99720 whole entry): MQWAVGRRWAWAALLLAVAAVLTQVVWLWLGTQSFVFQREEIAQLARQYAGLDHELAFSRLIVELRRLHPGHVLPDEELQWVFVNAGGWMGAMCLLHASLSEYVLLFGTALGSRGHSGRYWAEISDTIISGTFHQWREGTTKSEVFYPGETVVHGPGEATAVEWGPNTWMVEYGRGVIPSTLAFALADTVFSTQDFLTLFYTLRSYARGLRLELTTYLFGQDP
# Cytochrome P450 1A2 = biological target: T2, Cytochrome P450 1A2 (Homo sapiens, UniProt P05177); assay: Inhibition of CYP1A2 in human liver Microsome using phenacetin as substrate in presence of NADPH by LC-MS/MS analysis
# T2 sequence (P05177 whole entry): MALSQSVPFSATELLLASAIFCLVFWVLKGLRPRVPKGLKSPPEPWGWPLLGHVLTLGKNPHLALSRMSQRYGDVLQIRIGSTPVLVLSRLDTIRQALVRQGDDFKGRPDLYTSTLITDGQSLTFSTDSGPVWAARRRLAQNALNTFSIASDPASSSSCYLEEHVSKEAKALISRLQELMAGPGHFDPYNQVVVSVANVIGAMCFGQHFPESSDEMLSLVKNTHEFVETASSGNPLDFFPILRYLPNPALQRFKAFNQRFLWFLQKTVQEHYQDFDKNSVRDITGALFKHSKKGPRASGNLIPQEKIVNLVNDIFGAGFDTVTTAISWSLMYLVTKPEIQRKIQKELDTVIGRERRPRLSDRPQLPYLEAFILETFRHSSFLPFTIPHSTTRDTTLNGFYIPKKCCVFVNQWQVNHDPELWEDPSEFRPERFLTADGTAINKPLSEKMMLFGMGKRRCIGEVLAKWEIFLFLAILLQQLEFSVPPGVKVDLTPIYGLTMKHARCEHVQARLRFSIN
# [3] = Inhibition of CYP2C9 in rat liver Microsome using phenacetin as substrate in presence of NADPH by LC-MS/MS analysis
# Cytochrome P450 2D6 = Cytochrome P450 2D6 (Homo sapiens, UniProt P10635); assay: Inhibition of CYP2D6 in human liver Microsome using dextromethorphan as substrate in presence of NADPH by LC-MS/MS analysis
# Sequence of Cytochrome P450 2D6 (P10635 whole entry): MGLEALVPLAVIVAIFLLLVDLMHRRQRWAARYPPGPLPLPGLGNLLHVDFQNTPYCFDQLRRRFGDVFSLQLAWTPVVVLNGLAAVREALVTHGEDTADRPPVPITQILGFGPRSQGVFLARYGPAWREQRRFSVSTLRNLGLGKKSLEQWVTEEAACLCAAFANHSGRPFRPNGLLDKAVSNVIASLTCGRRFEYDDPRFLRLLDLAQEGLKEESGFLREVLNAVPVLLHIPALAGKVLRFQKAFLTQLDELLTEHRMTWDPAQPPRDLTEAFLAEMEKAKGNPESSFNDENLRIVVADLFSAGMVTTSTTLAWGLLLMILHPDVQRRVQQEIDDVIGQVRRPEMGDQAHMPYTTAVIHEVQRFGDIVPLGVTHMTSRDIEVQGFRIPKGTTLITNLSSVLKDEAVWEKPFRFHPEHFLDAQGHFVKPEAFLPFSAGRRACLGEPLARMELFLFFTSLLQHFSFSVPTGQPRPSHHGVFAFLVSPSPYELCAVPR
# [4] = biological target: Cytochrome P450 1A2 (Homo sapiens) (UniProt P05177)
# [5] = biological target: Cytochrome P450 1A2 (Homo sapiens) (UniProt P05177); remark: listed apart in the source
# [6] = Inhibition of CYP2C9 in mouse liver Microsome using phenacetin as substrate in presence of NADPH by LC-MS/MS analysis
# [7] = biological target: 5-hydroxytryptamine receptor 2B (Homo sapiens, UniProt P41595); assay: Displacement of [3H]-LSD from human 5HT2B expressed in human HEK293 cell membrane incubated for 90 mins by radioligand binding assay; type: cell membranes
# Sequence of 5-hydroxytryptamine receptor 2B (P41595 whole entry): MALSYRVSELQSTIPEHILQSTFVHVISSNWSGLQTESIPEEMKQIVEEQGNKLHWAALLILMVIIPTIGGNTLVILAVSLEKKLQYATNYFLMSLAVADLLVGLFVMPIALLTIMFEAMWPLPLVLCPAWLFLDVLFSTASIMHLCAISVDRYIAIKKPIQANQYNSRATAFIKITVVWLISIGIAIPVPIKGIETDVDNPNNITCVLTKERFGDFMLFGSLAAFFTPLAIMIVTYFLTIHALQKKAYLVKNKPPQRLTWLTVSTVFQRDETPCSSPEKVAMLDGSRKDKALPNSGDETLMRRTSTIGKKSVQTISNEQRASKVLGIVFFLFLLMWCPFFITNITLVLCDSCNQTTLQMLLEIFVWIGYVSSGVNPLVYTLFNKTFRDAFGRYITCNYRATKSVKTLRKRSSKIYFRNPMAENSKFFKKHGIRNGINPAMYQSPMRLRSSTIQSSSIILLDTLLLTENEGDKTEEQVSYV
# Procedure, shortened: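 Off-target panel run by the NIMH PDSP. Each derivative was first screened at 10 μM in radioligand binding.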
# [8] = Stability in human plasma assessed as compound remaining and measured after 120 mins by LC-MS/MS analysis; conditions: 2 h
# [9] = Stability in mouse plasma assessed as half life and measured after 120 mins by LC-MS/MS analysis; conditions: 2 h
# [10] = Stability in mouse plasma assessed as compound remaining and measured after 120 mins by LC-MS/MS analysis; conditions: 2 h
# [11] = Stability of the compound in simulated gastric fluid at pH 1 to 2 assessed as compound remaining at 120 mins by LC-MS/MS analysis; conditions: simulated gi fluid, pH 1, 2 h
# [12] = simulated gi fluid, pH 1, 2 h
# Mu-type opioid receptor = Mu-type opioid receptor (Homo sapiens, UniProt P35372); assay: Displacement of [3H]-DAMGO from human MOR receptor expressed in human HEK293 cell membrane incubated for 90 mins by radioligand binding assay
# Sequence of Mu-type opioid receptor (P35372 whole entry): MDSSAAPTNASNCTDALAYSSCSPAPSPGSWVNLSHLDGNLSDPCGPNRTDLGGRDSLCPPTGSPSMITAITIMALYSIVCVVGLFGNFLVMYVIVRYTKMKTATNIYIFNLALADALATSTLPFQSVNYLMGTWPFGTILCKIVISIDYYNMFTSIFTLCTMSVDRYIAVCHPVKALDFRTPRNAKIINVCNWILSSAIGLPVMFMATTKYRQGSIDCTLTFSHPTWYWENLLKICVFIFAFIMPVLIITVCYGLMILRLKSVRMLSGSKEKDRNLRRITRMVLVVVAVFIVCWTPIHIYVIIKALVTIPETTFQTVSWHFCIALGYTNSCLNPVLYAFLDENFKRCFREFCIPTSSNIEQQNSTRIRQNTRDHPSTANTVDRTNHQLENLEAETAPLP
# [13] = biological target: Sodium-dependent dopamine transporter (Homo sapiens, UniProt Q01959); assay: Displacement of [3H]-Win35428 from human DAT receptor expressed in human HEK293T cell membrane incubated for 90 mins by radioligand binding assay
# Sequence of Sodium-dependent dopamine transporter (Q01959 whole entry): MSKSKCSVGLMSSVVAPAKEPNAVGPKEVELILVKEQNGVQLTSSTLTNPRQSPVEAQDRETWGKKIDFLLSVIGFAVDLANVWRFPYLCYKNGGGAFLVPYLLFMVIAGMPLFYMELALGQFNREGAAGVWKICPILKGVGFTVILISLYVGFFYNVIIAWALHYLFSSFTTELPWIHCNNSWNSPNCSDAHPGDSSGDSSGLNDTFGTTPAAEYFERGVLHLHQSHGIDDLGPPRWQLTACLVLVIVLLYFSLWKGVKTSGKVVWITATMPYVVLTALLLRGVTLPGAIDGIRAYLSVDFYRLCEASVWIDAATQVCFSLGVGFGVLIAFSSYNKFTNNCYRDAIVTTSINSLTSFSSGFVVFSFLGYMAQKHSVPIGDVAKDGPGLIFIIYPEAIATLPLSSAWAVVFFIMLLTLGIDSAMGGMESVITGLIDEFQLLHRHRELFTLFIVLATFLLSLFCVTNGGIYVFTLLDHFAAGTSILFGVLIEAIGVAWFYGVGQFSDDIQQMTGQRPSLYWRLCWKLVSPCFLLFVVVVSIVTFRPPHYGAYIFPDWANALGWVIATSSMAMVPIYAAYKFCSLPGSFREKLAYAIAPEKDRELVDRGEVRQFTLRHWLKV
# [14] = biological target: T3, Adenosine receptor A3 (Homo sapiens) (UniProt P0DMS8); assay: Positive allosteric modulator activity in wild type human A3AR opioid receptor stably expressed in human HEK293 cell membrane assessed as increase in CI-IB-MECA induced [35S]GTPGAgammaS binding to receptor at 10 uM preincubated for 1 hrs with CI-IB-MECA further incubated with [35S]GTPGAgammaS for …; type: cell membranes; conditions: filed as positive allosteric modulator, time 3.0 hrs
# T3 sequence (whole entry): T1 sequence (P0DMS8 whole entry)
# [15] = Protein binding in mouse plasma assessed as bound fraction at 10 uM and measured for 5 hrs by LC-MS/MS based dialysis analysis
# [16] = Protein binding in human plasma assessed as bound fraction at 10 uM and measured for 5 hrs by LC-MS/MS based dialysis analysis
# [17] = Stability in rat plasma assessed as half life and measured after 120 mins by LC-MS/MS analysis; conditions: 2 h
# [18] = MRT in Wistar rat at 1 mg/kg, po and measured upto 24 hrs; type: ADME, organism-based; conditions: plasma, 3 mg/kg, in the assay text read “3 mg/kg” for “1 mg/kg”
# Procedure, shortened: (§1)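 Fasted male Wistar rats (RccHan:WIST), 6–10 weeks old at acclimation, three per group. Dosing was 0.5 mg/kg i.v. in DMSO:20% HPBCD (10:90), or 1, 3 and 10 mg/kg by oral gavage in DMSO:Kolliphor EL:PBS (15:15:70). Jugular blood was taken at 0.083–24 h (stated for i.v.) into heparin, and plasma was frozen at −70 °C. Parameters came from non-compartmental analysis.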
# [19] = Clearance in Wistar rat assessed as parent compound remaining at 3 mg/kg, po and measured upto 24 hrs; type: ADME, organism-based; conditions: in vivo; procedure, shortened: as §1
# [20] = Half life in Wistar rat at 3 mg/kg, po and measured upto 24 hrs; conditions: in vivo
# [21] = Microsomal stability in mouse liver microsomes assessed as parent compound remaining at 3 uM incubated for 120 mins by LC-MS/MS analysis; conditions: 2 h
# [22] = rat, microsomes, 2 h, 3 µM
# [23] = simulated gi fluid, pH 6, 2 h
# [24] = Stability in rat plasma assessed as compound remaining and measured after 120 mins by LC-MS/MS analysis; conditions: 2 h
# [25] = Half life in Wistar rat at 10 mg/kg, po and measured upto 24 hrs; conditions: in vivo
# [26] = Protein binding in rat plasma assessed as bound fraction at 10 uM and measured for 5 hrs by LC-MS/MS based dialysis analysis
# [27] = Stability of the compound in simulated intestinal fluid at pH 6 to 8 assessed as compound remaining at 120 mins by LC-MS/MS analysis; conditions: simulated gi fluid, pH 6, 2 h
# [28] = Half life in Wistar rat at 0.5 mg/kg, iv and measured upto 24 hrs; type: ADME, organism-based; conditions: in vivo; procedure, shortened: as §1
# in vivo [29] = conditions: Wistar, rat, po, 3 mg/kg
# [30] = Permeability across basolateral to apical side in human Caco-2 cells assessed as compound recovery at 10 uM measured upto 120 mins by LC-MS/MS analysis; type: ADME, cell-based; conditions: caco-2, 2 h
# in vivo [31] = conditions: Wistar, rat, po, 10 mg/kg
# [32] = Clearance in Wistar rat plasma at 1 mg/kg, po and measured upto 24 hrs; type: ADME, organism-based; procedure, shortened: as §1
# [33] = Microsomal stability in rat liver microsomes assessed as parent compound remaining at 3 uM incubated for 120 mins by LC-MS/MS analysis; conditions: 2 h
# [34] = biological target: Voltage-gated inwardly rectifying potassium channel KCNH2 (Homo sapiens, UniProt Q12809); assay: Inhibition of human ERG stably transfected in HEK293 cells incubated for 2 hrs by TAMRA fluorescence polarization assay
# Sequence of Voltage-gated inwardly rectifying potassium channel KCNH2 (Q12809 whole entry): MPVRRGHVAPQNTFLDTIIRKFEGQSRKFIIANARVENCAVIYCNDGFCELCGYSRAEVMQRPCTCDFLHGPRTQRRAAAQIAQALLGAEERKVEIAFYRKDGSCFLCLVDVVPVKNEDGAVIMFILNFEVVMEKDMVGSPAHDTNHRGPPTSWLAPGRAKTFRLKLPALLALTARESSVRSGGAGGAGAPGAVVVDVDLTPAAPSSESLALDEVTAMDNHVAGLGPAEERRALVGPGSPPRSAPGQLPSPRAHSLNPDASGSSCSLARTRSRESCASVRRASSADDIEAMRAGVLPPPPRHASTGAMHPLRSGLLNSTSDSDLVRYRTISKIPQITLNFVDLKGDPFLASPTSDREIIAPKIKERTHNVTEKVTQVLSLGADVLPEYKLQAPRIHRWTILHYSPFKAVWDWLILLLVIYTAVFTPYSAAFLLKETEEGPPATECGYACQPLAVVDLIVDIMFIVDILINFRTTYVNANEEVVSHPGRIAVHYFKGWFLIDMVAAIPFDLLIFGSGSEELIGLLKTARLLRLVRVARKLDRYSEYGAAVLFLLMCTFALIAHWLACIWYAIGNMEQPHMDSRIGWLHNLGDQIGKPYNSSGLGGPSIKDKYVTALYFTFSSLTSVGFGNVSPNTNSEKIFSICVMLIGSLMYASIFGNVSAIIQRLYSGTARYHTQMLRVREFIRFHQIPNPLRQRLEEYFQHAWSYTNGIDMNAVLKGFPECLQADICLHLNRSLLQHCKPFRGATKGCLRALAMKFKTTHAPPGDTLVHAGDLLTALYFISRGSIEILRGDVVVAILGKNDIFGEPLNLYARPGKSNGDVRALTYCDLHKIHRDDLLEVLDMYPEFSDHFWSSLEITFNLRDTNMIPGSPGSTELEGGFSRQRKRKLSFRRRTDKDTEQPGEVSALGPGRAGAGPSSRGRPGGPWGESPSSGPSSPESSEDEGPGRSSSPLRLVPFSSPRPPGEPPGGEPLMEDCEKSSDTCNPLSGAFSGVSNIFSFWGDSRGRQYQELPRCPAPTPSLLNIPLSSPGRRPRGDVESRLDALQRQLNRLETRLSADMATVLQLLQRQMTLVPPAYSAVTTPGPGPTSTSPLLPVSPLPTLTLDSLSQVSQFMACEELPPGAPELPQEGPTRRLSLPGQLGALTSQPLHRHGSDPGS
# [35] = mouse, microsomes, 2 h, 3 µM
# [36] = Aqueous solubility of compound at pH 7.4 by PDA spectrophotometric analysis; conditions: buffer
# [37] = Permeability across apical to basolateral side in human Caco-2 cells assessed as compound recovery at 10 uM measured upto 120 mins by LC-MS/MS analysis; type: ADME, cell-based; conditions: caco-2, 2 h
# [38] = human, microsomes, 2 h, 3 µM
# [39] = Stability in human plasma assessed as half life and measured after 120 mins by LC-MS/MS analysis; conditions: 2 h
# [40] = Clearance in Wistar rat plasma at 3 mg/kg, po and measured upto 24 hrs; type: ADME, organism-based; procedure, shortened: as §1
# [41] = Clearance in Wistar rat plasma at 10 mg/kg, po and measured upto 24 hrs; type: ADME, organism-based; procedure, shortened: as §1
# [42] = Microsomal stability in human liver microsomes assessed as parent compound remaining at 3 uM incubated for 120 mins by LC-MS/MS analysis; conditions: 2 h
# [43] = Cmax in Wistar rat plasma at 10 mg/kg, po and measured after 2 hrs; type: ADME, organism-based; design: time 2 hrs, dose 10 mg/kg, route po; conditions: in vivo; procedure, shortened: as §1
# [44] = Tmax in Wistar rat plasma at 1 to 10 mg/kg, po and measured after 2 hrs; type: ADME, organism-based; conditions: dose 1-10 mg/kg; procedure, shortened: as §1
# Sequence of Sigma intracellular receptor 2 (Q5BJF2 whole entry): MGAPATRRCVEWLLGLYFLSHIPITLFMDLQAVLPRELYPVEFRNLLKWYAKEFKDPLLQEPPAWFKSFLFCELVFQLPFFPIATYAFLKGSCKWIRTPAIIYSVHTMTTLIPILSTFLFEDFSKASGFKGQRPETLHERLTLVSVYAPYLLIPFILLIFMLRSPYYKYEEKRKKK
smiles,measurement,setting,value
CCCC(CCC)c1nc2c(Nc3ccc(I)cc3)nc3ccccc3c2[nH]1,Ki,[1],0.891 µM
same,Ki,Translocator protein,0.123 µM
Clc1ccc(Nc2nc3ccccc3c3[nH]c(C4CCCCC4)nc23)cc1Cl,Ki,Adenosine receptor A3,2 µM
Ic1ccc(Nc2nc3ccccc3c3[nH]c(C4CCCCC4)nc23)cc1,Ki,D(3) dopamine receptor,0.846 µM
Clc1ccc(Nc2nc3ccccc3c3[nH]c(C4CCCCCCCC4)nc23)cc1Cl,Ki,[1],0.907 µM
same,Ki,[2],5.15 µM
Clc1ccc(Nc2nc3ccccc3c3[nH]c(C4CCCCCCCCCCC4)nc23)cc1Cl,Ki,D(3) dopamine receptor,7.63 µM
Clc1ccc(Nc2nc3ccccc3c3[nH]c(C4CCCCCCCCCC4)nc23)cc1Cl,Ki,D(3) dopamine receptor,5.28 µM
Clc1ccc(COC(Cn2ccnc2)c2ccc(Cl)cc2Cl)c(Cl)c1 (stereo unspecified) [MICONAZOLE],IC50,Cytochrome P450 1A2,4.55 µM
same,IC50,[3],38 µM
same,IC50,Cytochrome P450 2D6,1.64 µM
same,IC50,[4],4.55 µM
same,IC50,[5],4.55 µM
same,IC50,[6],38 µM
CCCC(CCC)c1nc2c(Nc3ccc(Cl)c(Cl)c3)nc3ccccc3c2[nH]1,Ki,[1],1.36 µM
same,Ki,[7],1.36 µM
same,Ki,[2],1.48 µM
CCN(CC)CCOC(=O)c1ccc(N)cc1 [PROCAINE],Stability,[8],0%
same,t1/2,[9],0.00183 h
same,Stability,[10],0%
COc1ccc2[nH]c([S+]([O-])Cc3ncc(C)c(OC)c3C)nc2c1 (stereo unspecified) [OMEPRAZOLE],Stability,[11],0%
same,t1/2,[12],0.255 h
Clc1ccc(Nc2nc3ccccc3c3[nH]c([C@@H]4C[C@@H]5CCC[C@@H](C5)C4)nc23)cc1Cl,Ki,Mu-type opioid receptor,7.22 µM
same,Ki,[13],0.467 µM
Clc1ccc(Nc2nc3ccccc3c3[nH]c(C4CC5C=CC4CC5)nc23)cc1Cl (racemic),Activity,[14],100%
CC(=O)CC(c1ccccc1)c1c(O)c2ccccc2oc1=O (stereo unspecified) [WARFARIN],PPB,[15],83.6%
same,PPB,[16],96.3%
Clc1ccc(Nc2nc3ccccc3c3[nH]c(C4CCC=CCC4)nc23)cc1Cl,t1/2,[17],9.67 h
same,MRT,[18],3.98 h
same,remaining at 24 h,[19],50%
same,t1/2,[20],1.29 h
same,Stability,[21],76.4%
same,t1/2,[22],1.17 h
same,t1/2,[23],9.55 h
same,Stability,[24],88.7%
same,t1/2,[25],2.6 h
same,PPB,[26],99.1%
same,Stability,[27],100%
same,Ki,[1],0.575 µM
same,t1/2,[28],2.38 h
same,bioavailability at 24 h,in vivo [29],28.7%
same,permeability,[30],78%
same,IC50,Cytochrome P450 1A2,6.99 µM
same,Stability,[11],69.1%
same,bioavailability at 24 h,in vivo [31],47.5%
same,CL/F,[32],0.447 L/h/kg
same,Stability,[33],52.1%
same,IC50,[34],6.06 µM
same,Stability,[8],69.7%
same,t1/2,[35],3.23 h
same,IC50,[4],6.99 µM
same,t1/2,[12],3.4 h
same,solubility,[36],0.39 µg/mL
same,permeability,[37],48.1%
same,t1/2,[9],11.6 h
same,t1/2,[38],3.33 h
same,t1/2,[39],2.65 h
same,CL/F,[40],1.58 L/h/kg
same,CL/F,[41],0.975 L/h/kg
same,Ki,[2],4.64 µM
same,IC50,[5],6.99 µM
same,Stability,[42],81.2%
same,Cmax,[43],1.78 µg/mL
same,Tmax,[44],2 h
same,Stability,[10],83.5%
COc1ccc([C@@H]2Sc3ccccc3N(CCN(C)C)C(=O)[C@@H]2OC(C)=O)cc1 [DILTIAZEM],Stability,[24],83.9%
